Article PMC5351328 (Clinical and Translational Science, 2016)
Like-named read-outs stand apart in the source and are kept apart here.

How the values were obtained:
CYP2C8 = details: cited from earlier work
[1] = type: in vivo, human; details: for CL/F / AUC / AUC(0-inf) / Cmax / concentration at 14 day / Tmax / Vd/F / half-life: geometric mean (SD); for AUC / AUC(0-inf) / Cmax / concentration at 14 day / Tmax / Vd/F / half-life: human, plasma, oral; for AUC: AUC0–τ; for AUC(0-inf): AUC0–∞; for concentration at 14 day: Cmin; for Vd/F: Vz/F; for time to steady-state conditions: predose samples
How it was run: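 Plasma sampled on Days 1 and 14 predose and 0.5–24 h postdose, plus predose on Days 3, 5, 7, 10, 13, 16. Blood kept on ice, spun 2,000g 15 min at 5°C within 45 min, and plasma stored at –70°C. Extraction was by protein precipitation with internal standard. Parameters came from noncompartmental analysis. ANOVA on ln-transformed Cmax, Cmin and AUC0–τ gave geometric mean ratios with 90% CIs versus matched controls.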

[2] = Day 14, mild hepatic impairment
[3] = Day 14, moderate hepatic impairment
[4] = 150 mg, Day 14, 150 mg once daily, matched controls (mild)
[5] = 150 mg, Day 14, 150 mg once daily, matched controls (moderate)
[6] = 150 mg, Day 14, 150 mg once daily, mild hepatic impairment
[7] = 150 mg, Day 14, 150 mg once daily, moderate hepatic impairment

SMILES: CCCCOCCOc1ccc(-c2ccc3c(c2)/C=C(/C(=O)Nc2ccc([S@@+]([O-])Cc4cncn4CCC)cc2)CCCN3CC(C)C)cc1 [cenicriviroc]
- substrate of CYP2C8 (CYP2C8): substrate
- CL/F ([1]; Day 1, 150 mg, matched controls (mild)): 22.1 L/h
- CL/F ([1]; Day 1, 150 mg, matched controls (moderate)): 31.7 L/h
- CL/F ([1]; Day 1, 150 mg, mild hepatic impairment): 27.1 L/h
- CL/F ([1]; Day 1, 150 mg, moderate hepatic impairment): 25.8 L/h
- CL/F ([1]; Day 14, 150 mg once daily, matched controls (mild)): 14.4 (1.5) L/h
- CL/F ([1]; Day 14, 150 mg once daily, matched controls (moderate)): 25.3 (2.0) L/h
- CL/F ([1]; Day 14, 150 mg once daily, mild hepatic impairment): 23.2 (1.9) L/h
- CL/F ([1]; Day 14, 150 mg once daily, moderate hepatic impairment): 16.3 (1.3) L/h
- AUC0–τ lower than matched controls [1, 2]: 38%
- Cmax lower than matched controls [1, 2]: 40%
- Cmin lower than matched controls [1, 2]: ~27%
- AUC0–τ higher than matched controls [1, 3]: 55%
- Cmax higher than matched controls [1, 3]: 29%
- Cmin higher than matched controls [1, 3]: ~97%
- AUC [1, 4]: 10400 ng·h/mL
- AUC [1, 5]: 5940 ng·h/mL
- AUC [1, 6]: 6470 ng·h/mL
- AUC [1, 7]: 9180 ng·h/mL
- AUC(0-inf) [1, 4]: 18900 ng·h/mL
- AUC(0-inf) [1, 5]: 11000 ng·h/mL
- AUC(0-inf) [1, 6]: 14600 ng·h/mL
- AUC(0-inf) [1, 7]: 26100 ng·h/mL
- Cmax [1, 4]: 759 ng/mL
- Cmax [1, 5]: 469 ng/mL
- Cmax [1, 6]: 452 ng/mL
- Cmax [1, 7]: 607 ng/mL
- concentration at 14 day [1, 4]: 248 ng/mL
- concentration at 14 day [1, 5]: 140 ng/mL
- concentration at 14 day [1, 6]: 180 ng/mL
- concentration at 14 day [1, 7]: 275 ng/mL
- Tmax [1, 4]: 5.66 h
- Tmax [1, 5]: 4.49 h
- Tmax [1, 6]: 5.34 h
- Tmax [1, 7]: 4.83 h
- Vd/F ([1]; 150 mg, Day 1, 150 mg, matched controls (mild)): 262 L
- Vd/F ([1]; 150 mg, Day 1, 150 mg, matched controls (moderate)): 370 L
- Vd/F ([1]; 150 mg, Day 1, 150 mg, mild hepatic impairment): 329 L
- Vd/F ([1]; 150 mg, Day 1, 150 mg, moderate hepatic impairment): 386 L
- Vd/F [1, 4]: 455 L
- Vd/F [1, 5]: 816 L
- Vd/F [1, 6]: 995 L
- Vd/F [1, 7]: 886 L
- half-life ([1]; 150 mg, t1/2, Day 1, 150 mg, moderate hepatic impairment): 10.4 h
- half-life ([1]; 150 mg, t1/2, Day 14, 150 mg once daily, matched controls (mild)): 22 h
- half-life ([1]; 150 mg, t1/2, Day 14, 150 mg once daily, matched controls (moderate)): 22.4 h
- half-life ([1]; 150 mg, t1/2, Day 14, 150 mg once daily, mild hepatic impairment): 29.7 h
- half-life ([1]; 150 mg, t1/2, Day 14, 150 mg once daily, moderate hepatic impairment): 37.6 h
- time to steady-state conditions ([1]; matched controls): 7 to 10 days
- time to steady-state conditions ([1]; participants with mild or moderate HI): 10 to 13 days
